HIF act: HIF pathway transcriptional activators, primary screen, cell-based, U2OS HRE-luciferase, luminescence. U2OS HRE-luciferase reporter; normalized: DMSO 0%, desferrioxamine 100%. activation, % at 7.5 µM (by protocol). 300,000 compounds, 0.32% hits;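 active means mean activation of at least 10% of the iron chelator positive control signal, with at least half of replicates also reaching 10%; inconclusive means mean and replicate majority disagree about reaching 10%; inactive means mean and most replicates under 10%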
CSC inhib: cancer stem cell viability inhibitors, primary screen, luminescence | cancer stem cell-like cells viability | 300,000 compounds, 1.1% hits | inhibition, % at 7.5 µM | AID 2717, 2010; in the data active means inhibition above about 75%; inconclusive means no clear call, values can overlap the other calls; tested in HMLE shEcad cells
SKKanGAS inh: S. pyogenes SKKanGAS growth inhibitors in kanamycin, primary screen, streptokinase expression inhibitor project, SKKanGAS strain, BacTiter-Glo luminescence. 6 h. inhibition, % at 7.5 µM. 300,000 compounds, 1.3% hits. AID 1662, 2009;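 active means mean replicate score, as percent of positive control median, at least 50; inconclusive means mean below 50 but one replicate at or above 50; inactive means mean and every replicate below 50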;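 further: strain carries kanamycin resistance gene driven by streptokinase promoter and grows in 40 µg/ml kanamycin; loss of luminescence reflects streptokinase promoter inhibition or plain growth inhibition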
Beta cell apopt: inhibitors of cytokine-induced beta cell apoptosis, primary screen, luminescence; protection from apoptosis, % (no concentration beside the values); 300,000 compounds, 0.8% hits; INS-1E cytokine-induced death, ATP luminescence, 48 h; percent of positive-control rescue, neutral wells zero; AID 435005, 2010;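 active means Every replicate reaches about 75%, or at least half do and their mean reaches it too, limit read from the data; inconclusive means At least half of replicates reach the limit but their mean does not; inactive means Under half of replicates reach the limit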;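 further: higher means more ATP so stronger rescue from cytokine killing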
T cruzi inh: inhibitors of intracellular T. cruzi growth, primary screen, luminescence, NIH3T3 host cells; T. cruzi beta-gal in NIH3T3, 90 h; inhibition, % (concentration not given with the values); 300,000 compounds, 1.4% hits; AID 1885, 2009;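 active means mean inhibition across valid replicates above about 55%, limit read from the data; inconclusive means mean below that limit but half or more replicates reach it; inactive means mean below it, under half of replicates reach it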;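 further: signal also drops with host cell toxicity which is not excluded here; higher percent means less beta-gal luminescence so fewer parasites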
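Incubation – ≥90 h infection period, 3 h prior cell attachment · System – NIH/3T3 fibroblasts plus reporter T. cruzi · Doses – compound pinned at 50 nL/well, DMSO · Read-out basis – percent inhibition of parasite-derived β-gal signal · Signal – luminescent β-galactosidase signal after 60 min lysis · Also added – 5000 T. cruzi trypomastigotes/well · Medium – Low-serum DMEM with 2% FBS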
PfHsp90 set2: growth inhibition of PfHsp90-expressing yeast, primary screen, antimalarial PfHsp90 inhibitor project, S. cerevisiae, BacTiter-Glo luminescence, single point, set 2; BacTiter-Glo ATP, 48 h; yeast lacking PDR1 and PDR3 efflux regulators; inhibition, % at 9.4 µM; 310,000 compounds, 0.32% hits;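 active means every replicate shows inhibition above about 80%, whatever the replicate mean, limit read from the data; inconclusive means mean inhibition reaches the set limit but some replicate falls short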
A number is an active result; n = inactive; u = inconclusive; x = no result shown. An excerpt weighted towards active compounds, which were near 3.6% of everything screened.

SMILES	HIF act	CSC inhib	SKKanGAS inh	Beta cell apopt	T cruzi inh	PfHsp90 set2
Cc1noc(NS(=O)(=O)c2ccc(NC(=O)c3oc4ccc(Cl)cc4c3C)cc2)c1C	n	n	64	n	n	n
COC(CN(C)S(=O)(=O)c1cc2c3c(c1)CCC(=O)N3CCC2)OC	n	n	n	n	n	n
C[C@@]12CCC=C[C@H]1[C@H](c1ccc(F)c(/C=C/c3ccccc3)c1)N(Cc1ccccc1)C2=O	n	94	n	n	n	n
CCOCCCNC(=O)c1cn(CC)c2ccc(S(=O)(=O)N3CCCC3)cc2c1=O	n	n	n	n	n	n
O=C(Nc1cccc(NC(=O)c2cccs2)c1)c1cccnc1	n	x	n	n	n	n
C#Cc1ccc([C@@H]2C=C(C(=O)N3CCN(Cc4ccccc4)CC3)O[C@H](OCCCCO)C2)cc1	n	n	n	124	n	n
Cc1nc2ccccc2c(=O)n1/N=C/c1ccc2ccccc2c1O	11	n	55	115	n	n
COc1ccc(C(O)Cc2nccn2C)cc1 (stereo not drawn)	n	n	n	x	n	n
CCCCCCCCCCCCCCCC[n+]1ccc(C(N)=O)cc1	x	x	x	n	x	104
COc1cccc(CNC(=O)CCC2CCCN(C(=O)CCC(F)(F)F)C2)c1 (stereo not drawn)	n	n	n	n	n	x
COc1ccc(C(=O)/C=C/c2ccc(O)cc2)c(O)c1C/C=C(\C)CCC=C(C)C	x	x	x	x	x	n
Oc1ccc(N=Nc2n[nH]c(-c3ccccc3)n2)cc1	n	n	n	n	n	n
S=C(NCc1ccc(Cl)cc1)NCc1ccccn1	x	n	n	n	x	n
Cc1cc(Br)cc(Cl)c1OC(=O)c1ccncc1	n	n	n	n	n	n
COCCCN1C(=O)C(=O)/C(=C(/O)c2ccc(S(=O)(=O)N3CCOCC3)cc2)C1c1ccc(C(C)C)cc1 (stereo not drawn)	n	n	n	n	n	n
Cc1ccc(-c2nnc(NC(=O)CCS(=O)(=O)c3ccccc3)o2)c(C)c1	n	x	n	x	n	n
CCNC(=O)N(CC)C[C@H]1N[C@@](Cc2ccccc2)(C(=O)OC)[C@H]2C(=O)N(C)C(=O)[C@@H]12	x	x	x	n	x	n
Cc1ccc(S(=O)(=O)n2ccc3c(OCCOCCNCc4ccc(F)cc4)cccc32)cc1	n	n	n	n	55.3	n
COc1ccc(NC(=O)CSc2nc(O)cc(=O)n2-c2ccccc2)cc1	n	n	88.3	n	n	n
Cc1cc(NC(=O)CN2CCC(n3nnc4cc(C(F)(F)F)ccc43)CC2)no1	n	n	n	n	n	n
CCOc1cccc(/C=N/Nc2ccc(S(=O)(=O)N(CC)CC)cn2)c1O	9.8	117	91	117	n	n
CC1=C(C)/C(=N\OS(=O)(=O)c2ccccc2)C=CC1=O	n	n	n	113	55	106
Cn1c(N2CCOCC2)nc(-c2ccccc2)c1-c1ccccc1	n	n	n	n	n	n
O=[N+]([O-])c1ccc(/C=N/Nc2nc(N3CCCC3)nc(N3CCCC3)n2)o1	n	n	n	n	64	n
COc1ccc(C(=O)NNc2ccccc2)cc1	n	131	n	n	n	n
SMILES	HIF act	CSC inhib	SKKanGAS inh	Beta cell apopt	T cruzi inh	PfHsp90 set2
COc1cc2c(cc1OC)C(CSc1ccccc1C(=O)O)=NC(C)(C)C2	n	n	n	n	n	n
CC1=CC(=O)C(C(C)C)=C/C1=C(\c1cc(C(C)C)c(OP(=O)(O)O)cc1C)c1ccccc1C(=O)O	n	101	n	n	n	n
CCCCOC(=O)NS(=O)(=O)c1sc(CC(C)C)cc1-c1ccc(Cn2c(CC)nc3c(C)cc(C)nc32)cc1	x	100	x	n	x	x
Cc1c(NC2(C#N)CCCCC2)c(=O)n(-c2ccccc2)n1C	n	n	n	n	n	n
CCC(=O)Nc1nc(C)c(-c2csc(Nc3cccc(O)c3)n2)s1	n	76.7	n	n	n	n
CCCCCCSc1cccc(-c2nc3ccc(C)cn3c2NCc2ccccc2)c1	n	80	n	n	n	n
